# ChEMBL document CHEMBL1777808, “Preparation and pharmacological evaluation of a novel series of 2-(phenylthio)benzo[b]thiophenes as selective MT2 receptor ligands” (Eur J Med Chem, 2011)
# What was measured:
# [1] = molecular target: T1, Melatonin receptor type 1A (Homo sapiens, UniProt P48039); test: Displacement of 2-[125I]iodomelatonin from human MT1 receptor expressed in CHO cells; format: cell-based
# [2] = molecular target: T2, Melatonin receptor type 1B (Homo sapiens, UniProt P49286); test: Displacement of 2-[125I]iodomelatonin from human MT2 receptor expressed in CHO cells; format: cell-based
# T2 sequence (P49286 whole entry): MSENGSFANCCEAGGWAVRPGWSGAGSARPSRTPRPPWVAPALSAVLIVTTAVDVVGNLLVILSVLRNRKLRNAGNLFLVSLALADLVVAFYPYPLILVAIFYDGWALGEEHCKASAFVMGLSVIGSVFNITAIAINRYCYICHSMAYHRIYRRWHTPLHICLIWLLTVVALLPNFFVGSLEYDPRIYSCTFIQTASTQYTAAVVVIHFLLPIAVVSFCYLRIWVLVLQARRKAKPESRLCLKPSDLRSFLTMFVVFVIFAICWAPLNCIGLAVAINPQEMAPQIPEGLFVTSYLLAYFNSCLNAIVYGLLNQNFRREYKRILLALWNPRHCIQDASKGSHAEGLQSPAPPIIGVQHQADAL
# Homo sapiens = species on record: Homo sapiens; test: Selectivity ratio of Ki for human MT1 receptor to Ki for human MT2 receptor
# Outline: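 Ki values from competition binding on membranes of stably transfected CHO cells (human MT1 or MT2). Ratio is MT1 Ki over MT2 Ki.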
# [3] = molecular target: T1, Melatonin receptor type 1A; test: Agonist activity at human MT1 receptor expressed in CHO cells by [35S]GTPgamma binding assay; format: functional, cell-based
# [4] = molecular target: T2, Melatonin receptor type 1B; test: Agonist activity at human MT2 receptor expressed in CHO cells by [35S]GTPgamma binding assay; format: functional, cell-based
# [5] = molecular target: T3, Melatonin receptor type 1B (Homo sapiens) (UniProt P49286); test: Agonist activity at human MT2 receptor expressed in CHO cells by [35S]GTPgamma binding assay relative to melatonin; format: functional, cell-based
# T3 sequence (whole entry): T2 sequence (P49286 whole entry)
# [6] = molecular target: T1, Melatonin receptor type 1A; test: Antagonist activity at human MT1 receptor expressed in CHO cells assessed as inhibition of melatonin-induced [35S]GTPgamma binding; format: functional, cell-based
# Outline: (§1)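 Then 0.2 nM [35S]GTPγS added, 1 h at room temperature in HEPES pH 7.4/NaCl/MgCl2/GDP/saponin buffer. Filtration, three ice-cold washes.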
# [7] = molecular target: T3, Melatonin receptor type 1B (Homo sapiens); test: Antagonist activity at human MT2 receptor expressed in CHO cells assessed as inhibition of melatonin-induced [35S]GTPgamma binding; format: functional, cell-based; outline: as §1
# [8] = molecular target: T1, Melatonin receptor type 1A; test: Agonist activity at human MT1 receptor expressed in CHO cells by [35S]GTPgamma binding assay relative to melatonin; format: functional, cell-based
# T1 sequence (P48039 whole entry): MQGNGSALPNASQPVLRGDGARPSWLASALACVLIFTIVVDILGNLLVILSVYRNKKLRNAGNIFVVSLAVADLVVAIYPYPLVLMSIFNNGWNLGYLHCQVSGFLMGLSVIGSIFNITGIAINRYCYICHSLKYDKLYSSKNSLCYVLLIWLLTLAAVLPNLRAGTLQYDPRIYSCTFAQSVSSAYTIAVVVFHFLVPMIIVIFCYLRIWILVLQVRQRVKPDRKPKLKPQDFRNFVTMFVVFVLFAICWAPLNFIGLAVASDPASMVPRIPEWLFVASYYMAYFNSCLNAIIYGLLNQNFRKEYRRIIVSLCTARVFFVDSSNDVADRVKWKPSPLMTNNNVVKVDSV
SMILES,Ki [1] [nM],Ki [2] [nM],Ratio Ki (Homo sapiens),EC50 [3] [nM],EC50 [4] [nM],Emax [5] [%],Imax [6] [%],Kb [6] [nM],Imax [7] [%],Kb [7] [nM],Emax [8] [%]
O=C(CBr)NCCc1c(Sc2ccc(F)cc2)sc2ccc(F)cc12,22.1,5.21,4.2,> 10000,7.27,47,,,,,
O=C(CCCCl)NCCc1c(Sc2ccc(F)cc2)sc2ccc(F)cc12,2860,24.8,115,,,,,,,,
CCC(=O)NCCc1c(Sc2ccc(F)cc2)sc2ccc(F)cc12,226,4.4,51.4,> 10000,> 10000,,115,42,92,0.67,
O=C(NCCc1c(Sc2ccc(F)cc2)sc2ccc(F)cc12)C1CCC1,915,194,4.7,,,,,,,,
CC(=O)NCCc1csc2ccc(F)cc12,24.6,4.87,5,23.8,0.68,61,,62.8,,> 10000,87
CC(=O)NCCc1c(Sc2ccc(F)cc2)sc2ccc(F)cc12,57,0.87,65.5,202,0.64,42,,,,,33
C=CCC(=O)NCCc1c(Sc2ccc(F)cc2)sc2ccc(F)cc12,52.8,0.24,220,188,2.15,52.4,,,,,45
C=CC(=O)NCCc1c(Sc2ccc(F)cc2)sc2ccc(F)cc12,236,10.7,22,,,,,,,,
